Results from ChEMBL document CHEMBL1148668, “The identification of pyrimidine-diazabicyclo[3.3.0]octane derivatives as 5-HT2C receptor agonists” (Bioorg Med Chem Lett, 2006).
Active and inactive are the calls of the source. No cut-off for these calls is given here.

Columns and labels:
[1] = target: T1, 5-hydroxytryptamine receptor 2C (Homo sapiens, UniProt P28335); assay: Induction of 5HT2C receptor mediated increase in intracellular calcium concentration in HEK293 cells; assay type: functional, cell-based
T1 sequence (P28335 whole entry): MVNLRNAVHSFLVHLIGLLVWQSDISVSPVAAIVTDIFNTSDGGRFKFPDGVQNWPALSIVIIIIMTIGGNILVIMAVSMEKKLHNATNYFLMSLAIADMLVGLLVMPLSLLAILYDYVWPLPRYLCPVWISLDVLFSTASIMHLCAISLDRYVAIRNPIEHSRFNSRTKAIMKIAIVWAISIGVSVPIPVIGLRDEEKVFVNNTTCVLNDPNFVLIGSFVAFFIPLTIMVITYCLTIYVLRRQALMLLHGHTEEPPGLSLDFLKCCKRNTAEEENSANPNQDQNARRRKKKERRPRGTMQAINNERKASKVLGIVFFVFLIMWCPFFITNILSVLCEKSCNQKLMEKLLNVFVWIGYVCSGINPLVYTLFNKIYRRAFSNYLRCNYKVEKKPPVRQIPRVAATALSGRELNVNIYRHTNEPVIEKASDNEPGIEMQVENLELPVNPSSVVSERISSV
Outline: (§1)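 Recombinant cell lines stably expressed the respective 5-HT2 receptor subtype. Agonist-induced rises in intracellular calcium were read with a fluorescence-based assay.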

[2] = target: 5-hydroxytryptamine receptor 2B (Homo sapiens, UniProt P41595); assay: Induction of 5HT2B receptor mediated increase in intracellular calcium concentration in CHO cells; assay type: functional, cell-based; outline: as §1
[3] = target: 5-hydroxytryptamine receptor 2A (Homo sapiens, UniProt P28223); assay: Induction of 5HT2A receptor mediated increase in intracellular calcium concentration in CHO cells; assay type: functional, cell-based; outline: as §1
[4] = Brain to plasma AUC ratio in rat at 1.2 mg/kg, iv; assay type: ADME, organism-based; parameters: dose 1.2 mg/kg, route intravenous; settings: brain and plasma, read-out: Ratio AUC
Outline: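 Brain exposure was taken from cortex tissue. The ratio is AUC in cortex divided by AUC in plasma, after a single intravenous dose in rat.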

[5] = Clearance in rat at 1.2 mg/kg, iv; assay type: ADME, organism-based; parameters: dose 1.2 mg/kg, route intravenous; settings: in vivo
[6] = Half life in rat at 1.2 mg/kg, iv; assay type: ADME, organism-based; parameters: dose 1.2 mg/kg, route intravenous; settings: in vivo
[7] = Oral bioavailability in rat at 10.6 mg/kg, po; assay type: ADME, organism-based; settings: in vivo
Rattus norvegicus [8] = assay: Reduction in food consumption in Sprague-Dawley rat at 20 mg/kg, ip after 4 hrs; assay type: functional, organism-based; parameters: dose 20 mg/kg
Outline: (§2)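 Male Sprague–Dawley rats, n = 10/group, were given vehicle, fenfluramine (positive control) or test compound intraperitoneally about 30 min before onset of the 12 h dark cycle. This was a 24 h acute feeding study, with food consumption recorded at 4 and 24 h.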

Rattus norvegicus [9] = assay: Reduction in food consumption in Sprague-Dawley rat at 20 mg/kg, ip after 24 hrs; assay type: functional, organism-based; parameters: dose 20 mg/kg; outline: as §2
Rattus norvegicus [10] = assay: Reduction in food consumption in ip dosed Sprague-Dawley rat; assay type: functional, organism-based; outline: as §2

Chain of 5-hydroxytryptamine receptor 2B (P41595 whole entry): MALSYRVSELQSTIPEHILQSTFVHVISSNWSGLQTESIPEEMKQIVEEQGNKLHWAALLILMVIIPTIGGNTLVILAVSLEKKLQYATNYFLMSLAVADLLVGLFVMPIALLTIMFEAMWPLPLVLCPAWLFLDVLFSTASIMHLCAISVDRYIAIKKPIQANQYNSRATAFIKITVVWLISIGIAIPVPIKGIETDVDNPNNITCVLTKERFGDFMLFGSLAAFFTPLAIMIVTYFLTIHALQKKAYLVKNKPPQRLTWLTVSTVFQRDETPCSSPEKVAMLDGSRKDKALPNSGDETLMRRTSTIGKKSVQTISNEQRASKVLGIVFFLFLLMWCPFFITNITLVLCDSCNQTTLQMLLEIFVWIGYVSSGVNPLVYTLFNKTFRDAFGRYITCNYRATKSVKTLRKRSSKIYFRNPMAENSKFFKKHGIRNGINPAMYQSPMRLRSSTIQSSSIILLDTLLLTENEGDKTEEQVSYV
Chain of 5-hydroxytryptamine receptor 2A (P28223 whole entry): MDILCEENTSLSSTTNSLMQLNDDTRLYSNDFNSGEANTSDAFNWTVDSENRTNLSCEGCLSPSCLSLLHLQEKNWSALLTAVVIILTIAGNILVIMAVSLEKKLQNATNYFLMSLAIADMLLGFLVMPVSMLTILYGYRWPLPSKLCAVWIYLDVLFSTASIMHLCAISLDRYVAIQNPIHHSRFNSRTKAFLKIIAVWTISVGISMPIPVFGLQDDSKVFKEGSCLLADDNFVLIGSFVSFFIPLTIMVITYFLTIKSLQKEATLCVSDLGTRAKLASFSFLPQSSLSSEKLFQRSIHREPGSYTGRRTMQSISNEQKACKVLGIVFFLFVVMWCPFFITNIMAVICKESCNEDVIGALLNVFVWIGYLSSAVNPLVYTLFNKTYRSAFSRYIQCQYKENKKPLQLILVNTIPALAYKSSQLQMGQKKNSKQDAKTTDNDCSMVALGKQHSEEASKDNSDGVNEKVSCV

Structure (SMILES) | EC50 [1] | EC50 [2] | EC50 [3] | further results
C[C@H]1C[C@H]2CNC[C@H]2N1c1nccc(C(F)(F)F)n1 | 22 nM | 151 nM | 40 nM | 
FC(F)(F)c1ccnc(N2CC[C@H]3CNC[C@H]32)n1 | 23 nM | 62 nM | 116 nM | Kp [4]: 14.5; clearance [5]: 6.71 mL/min/kg; half-life [6]: 1.1 h; bioavailability [7]: 6%; Activity (Rattus norvegicus [8]): Active; Activity (Rattus norvegicus [9]): Active; Activity (Rattus norvegicus [10]): Dose-dependent effect
C[C@@H]1C[C@H]2CNC[C@H]2N1c1nccc(C(F)(F)F)n1 | 57 nM | 48 nM | 25 nM | 
FC(F)(F)c1cccc([C@H]2CC[C@H]3CNC[C@H]32)c1 | 420 nM | 187 nM | 1080 nM | 
FC(F)(F)c1ccnc(N2CC[C@@H]3CNC[C@@H]32)n1 | 519 nM |  |  | 
Fc1cccc(N2CC[C@H]3CNC[C@H]32)c1 | 319 nM | 108 nM | 1120 nM | 
Clc1cccc(N2CC[C@H]3CNC[C@H]32)c1 | 503 nM | 59 nM | 416 nM | 
FC(F)(F)c1ccnc(N2C[C@@H]3CCN[C@@H]3C2)n1 | > 20000 nM |  |  | 
Fc1ccc(F)c(-c2ccnc(N3CC[C@H]4CNC[C@H]43)n2)c1 | > 1000 nM |  |  | 
FC(F)(F)c1cccc(N2CC[C@H]3CNC[C@H]32)c1 | 103 nM | 65 nM | 168 nM | 
Fc1ccc(F)c(-c2ccnc(N3C[C@@H]4CCN[C@@H]4C3)n2)c1 | > 20000 nM |  |  | 
FC(F)(F)c1ccnc(N2CCC3CNCC32)n1 (racemic) | 180 nM | 320 nM | 220 nM | 
Clc1ccc(Cl)c(-c2ccnc(N3CC[C@H]4CNC[C@H]43)n2)c1 | > 1000 nM |  |  | 
Clc1ccc(Cl)c(-c2ccnc(N3C[C@@H]4CCN[C@@H]4C3)n2)c1 | > 20000 nM |  |  | 
